Reference: the RNAGym collection of RNA variant scans (doi:10.1038/s41586-018-0170-7)

B1: tRNA (parent)
chain: GUUCCGUUGGCGUAAUGGUAACGCGUCUCCCUCCUAAGGAGAAGACUGCGGGUUCGAGUCCCGUACGGAACG

Variants of: B1
Experiment: yeast fitness, log relative to wild type (ln ratio); higher = fitter; tRNA-Arg(CCU), competitive growth, 37 C, 1 M NaCl
In short: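 Variants were counted by 125 bp paired-end Illumina sequencing after pools of a combinatorial tRNA-Arg(CCU) library, held on a HIS3 centromeric plasmid in BY4742 lacking the chromosomal gene, grew ~6.5 generations (~26.5 h) in SC-HIS 1M NaCl at 37 °C. Each genotype's fitness is the natural log of its generations relative to the wild type's. Generations were OD-scaled log2 output/input frequencies, inverse-variance weighted over replicates.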

| Variant | yeast fitness (ln) |
| --- | --- |
| ACUCCUUUGGCGUAAUGGUAACGCGUCUCCCUCCUAAGGAGAAGAUUGCGGGUUCGAGUCCCGUAUGGAGUG [G1A U2C G6U C46U C66U A70G C71U] | -0.0224 |
| AGUCCGUUGGCGUAAUGGUAACGCGUCUCCCUCCUAAGGAGACGACUGCGGGUUCGAGUCCCGUAAGGAUUG [G1A U2G A43C C66A A70U C71U] | -0.396 |
| AGUCCAUUGGCGUAAUGGUAACGCGUUUCCCUCCUAAGGAGACGAUUGCGGGUUCGAGUCCCGUAUGGAGUG [G1A U2G G6A C27U A43C C46U C66U A70G C71U] | -0.286 |
| GCUCCGUUGGCGUAAUGGUAACGCGUCUCCCUCCUAAGGAGACGAUUGCGGGUUCGAGUCCCGUAUGGAUCG [U2C A43C C46U C66U A70U] | -0.0497 |
| AUUCCAUUGGCGUAAUGGUAACGCGUCUCCCUCCUAAGGAGAAGAUUGCGGGUUCGAGUCCCGUACGGGUCG [G1A G6A C46U A69G A70U] | -0.0698 |
| AUUCCGUUGGCGUAAUGGUAACGCGUUUCCCUCCUAAGGAGAAGAUUGCGGGUUCGAGUCCCGUAUGGAAUG [G1A C27U C46U C66U C71U] | -0.454 |
| AUUCCGUUGGCGUAAUGGUAACGCGUCUCCCUCCUAAGGAGACGAUUGCGGGUUCGAGUCCCGUACGGAAUG [G1A A43C C46U C71U] | -0.00436 |
| AGUCCAUUGGCGUAAUGGUAACGCGUUUCCCUCCUAAGGAGAAGAUUGCGGGUUCGAGUCCCGUAUGGAGCG [G1A U2G G6A C27U C46U C66U A70G] | -0.194 |
| AGUCCUUUGGCGUAAUGGUAACGCGUUUCCCUCCUAAGGAGAAGACUGCGGGUUCGAGUCCCGUAUGGAGCG [G1A U2G G6U C27U C66U A70G] | -0.357 |
| GCUCCUUUGGCGUAAUGGUAACGCGUUUCCCUCCUAAGGAGACGACUGCGGGUUCGAGUCCCGUACGGGUCG [U2C G6U C27U A43C A69G A70U] | -0.271 |
| ACUCCAUUGGCGUAAUGGUAACGCGUUUCCCUCCUAAGGAGAAGAUUGCGGGUUCGAGUCCCGUAUGGGUCG [G1A U2C G6A C27U C46U C66U A69G A70U] | -0.0756 |
| GCUCCGUUGGCGUAAUGGUAACGCGUCUCCCUCCUAAGGAGACGACUGCGGGUUCGAGUCCCGUAUGGAAUG [U2C A43C C66U C71U] | -0.24 |
| GUUCCUUUGGCGUAAUGGUAACGCGUUUCCCUCCUAAGGAGAAGACUGCGGGUUCGAGUCCCGUACGGAACG [G6U C27U] | -0.111 |
| GUUCCUUUGGCGUAAUGGUAACGCGUUUCCCUCCUAAGGAGACGACUGCGGGUUCGAGUCCCGUAUGGAACG [G6U C27U A43C C66U] | -0.227 |
| AUUCCUUUGGCGUAAUGGUAACGCGUCUCCCUCCUAAGGAGAAGAUUGCGGGUUCGAGUCCCGUAUGGGGCG [G1A G6U C46U C66U A69G A70G] | -0.205 |
| GUUCCAUUGGCGUAAUGGUAACGCGUUUCCCUCCUAAGGAGAAGAUUGCGGGUUCGAGUCCCGUAAGGAAUG [G6A C27U C46U C66A C71U] | -0.148 |
| GUUCCUUUGGCGUAAUGGUAACGCGUUUCCCUCCUAAGGAGACGAUUGCGGGUUCGAGUCCCGUAUGGAUCG [G6U C27U A43C C46U C66U A70U] | -0.322 |
| ACUCCAUUGGCGUAAUGGUAACGCGUUUCCCUCCUAAGGAGAAGAUUGCGGGUUCGAGUCCCGUAUGGAUUG [G1A U2C G6A C27U C46U C66U A70U C71U] | -0.364 |
| GGUCCUUUGGCGUAAUGGUAACGCGUUUCCCUCCUAAGGAGACGAUUGCGGGUUCGAGUCCCGUACGGAAUG [U2G G6U C27U A43C C46U C71U] | -0.197 |

| Variant | yeast fitness (ln) |
| --- | --- |
| AUUCCUUUGGCGUAAUGGUAACGCGUUUCCCUCCUAAGGAGAAGACUGCGGGUUCGAGUCCCGUAUGGGGCG [G1A G6U C27U C66U A69G A70G] | -0.47 |
| ACUCCUUUGGCGUAAUGGUAACGCGUCUCCCUCCUAAGGAGACGAUUGCGGGUUCGAGUCCCGUAAGGGGCG [G1A U2C G6U A43C C46U C66A A69G A70G] | -0.25 |
| GGUCCAUUGGCGUAAUGGUAACGCGUCUCCCUCCUAAGGAGAAGAUUGCGGGUUCGAGUCCCGUAUGGGGUG [U2G G6A C46U C66U A69G A70G C71U] | -0.188 |
| GGUCCGUUGGCGUAAUGGUAACGCGUCUCCCUCCUAAGGAGACGAUUGCGGGUUCGAGUCCCGUACGGAAUG [U2G A43C C46U C71U] | -0.0479 |
| GGUCCAUUGGCGUAAUGGUAACGCGUCUCCCUCCUAAGGAGACGAUUGCGGGUUCGAGUCCCGUAUGGGGCG [U2G G6A A43C C46U C66U A69G A70G] | -0.199 |
| GCUCCUUUGGCGUAAUGGUAACGCGUUUCCCUCCUAAGGAGAAGAUUGCGGGUUCGAGUCCCGUACGGAUCG [U2C G6U C27U C46U A70U] | -0.13 |
| AUUCCUUUGGCGUAAUGGUAACGCGUCUCCCUCCUAAGGAGACGAUUGCGGGUUCGAGUCCCGUACGGGGCG [G1A G6U A43C C46U A69G A70G] | -0.281 |
| GUUCCGUUGGCGUAAUGGUAACGCGUUUCCCUCCUAAGGAGACGAUUGCGGGUUCGAGUCCCGUACGGAACG [C27U A43C C46U] | -0.00723 |
| GCUCCAUUGGCGUAAUGGUAACGCGUCUCCCUCCUAAGGAGAAGACUGCGGGUUCGAGUCCCGUAUGGGACG [U2C G6A C66U A69G] | -0.271 |
| AGUCCUUUGGCGUAAUGGUAACGCGUCUCCCUCCUAAGGAGAAGACUGCGGGUUCGAGUCCCGUACGGGGUG [G1A U2G G6U A69G A70G C71U] | -0.427 |
| AUUCCUUUGGCGUAAUGGUAACGCGUCUCCCUCCUAAGGAGACGAUUGCGGGUUCGAGUCCCGUAAGGAAUG [G1A G6U A43C C46U C66A C71U] | -0.0191 |
| ACUCCAUUGGCGUAAUGGUAACGCGUCUCCCUCCUAAGGAGAAGAUUGCGGGUUCGAGUCCCGUACGGAACG [G1A U2C G6A C46U] | 0.00156 |
| AUUCCAUUGGCGUAAUGGUAACGCGUUUCCCUCCUAAGGAGACGAUUGCGGGUUCGAGUCCCGUACGGAUCG [G1A G6A C27U A43C C46U A70U] | -0.201 |
| AUUCCGUUGGCGUAAUGGUAACGCGUCUCCCUCCUAAGGAGACGAUUGCGGGUUCGAGUCCCGUACGGAACG [G1A A43C C46U] | -0.059 |
| AGUCCAUUGGCGUAAUGGUAACGCGUCUCCCUCCUAAGGAGAAGACUGCGGGUUCGAGUCCCGUACGGGGUG [G1A U2G G6A A69G A70G C71U] | -0.298 |
| GGUCCGUUGGCGUAAUGGUAACGCGUCUCCCUCCUAAGGAGACGAUUGCGGGUUCGAGUCCCGUAAGGGAUG [U2G A43C C46U C66A A69G C71U] | -0.302 |
| GUUCCGUUGGCGUAAUGGUAACGCGUUUCCCUCCUAAGGAGAAGAUUGCGGGUUCGAGUCCCGUAAGGAGUG [C27U C46U C66A A70G C71U] | -0.129 |
| ACUCCAUUGGCGUAAUGGUAACGCGUCUCCCUCCUAAGGAGAAGACUGCGGGUUCGAGUCCCGUAUGGGUCG [G1A U2C G6A C66U A69G A70U] | -0.0166 |
